Measured values reported in ChEMBL document CHEMBL1123479, “Substituted 1,3,4-thiadiazoles with anticonvulsant activity. 2. Aminoalkyl derivatives” (J Med Chem, 1986).

What was measured:
Mus musculus [1] = organism: Mus musculus; assay: Compound was evaluated for anticonvulsant activity in mice against electroshock seizures; type: functional
Procedure, shortened: (§1)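 Mouse screen with oral dosing; the ED50 is given in mg/kg, po. Signs of sedation, ataxia, loss of righting reflex and death were noted after oral dosing before anticonvulsant testing.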

Mus musculus [2] = organism: Mus musculus; assay: Compound was evaluated for anticonvulsant activity in mice against metrazole seizures; type: functional; procedure, shortened: as §1
[3] = Compound was tested for rotarod test in mice and TD50 value at which 50% of trained animals fall off rotarod was reported; type: organism-based; conditions: mouse, in vivo
Procedure, shortened: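 Mice trained on the rotorod, then dosed po (tested at 1 h) or ip (tested at time of peak anticonvulsant effect). Neurotoxicity scored as falling off the rod.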

Mus musculus [4] = organism: Mus musculus; assay: Compound was evaluated for inhibition of hind limb tonus (anticonvulsant activity ) in mouse; type: functional, Hindlimb
Procedure, shortened: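 Maximal electroshock in mice, scoring abolition of hind-limb tonic extension. Compound given ip and tested at its time of peak effect. ED50 in mg/kg reported with 95% confidence limits.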

Mus musculus [5] = organism: Mus musculus; assay: Compound was evaluated for inhibition of hind limb tonus (anticonvulsant activity) in mouse; type: functional, Hindlimb
Procedure, shortened: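 Maximal electroshock in mice, ip dosing. The ED50 (mg/kg) is for blocking hind limb tonic extension at each compound's time of peak effect, which was determined in min. 95% confidence limits are reported.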

Mus musculus [6] = assay: Compound was evaluated for inhibition of hind limb tonus (anticonvulsant activity) in mouse maximal metrazole seizures (MMS) after peroral administration; type: functional; conditions: Hindlimb, po

SMILES: CNCc1nnc(-c2ccccc2)s1
- ED50 (Mus musculus [1]): > 200 mg/kg
- ED50 (Mus musculus [2]): > 200 mg/kg

SMILES: CCC1(c2ccccc2)C(=O)NC(=O)NC1=O [PHENOBARBITAL]
- TD50 [3]: 86 mg/kg
- Peak effect time (Mus musculus [4]): 30 min

SMILES: NCCc1nnc(-c2ccccc2-c2ccccc2)s1
- ED50 (Mus musculus [1]): 50 mg/kg
- ED50 (Mus musculus [2]): 68 mg/kg

SMILES: CC(C)NCc1nnc(-c2ccccc2-c2ccccc2)s1
- ED50 (Mus musculus [1]): 23 mg/kg
- ED50 (Mus musculus [2]): 35 mg/kg

SMILES: c1ccc(CNCc2nnc(-c3ccccc3-c3ccccc3)s2)cc1
- ED50 (Mus musculus [1]): 37 mg/kg
- ED50 (Mus musculus [2]): 29 mg/kg

SMILES: NCc1nnc(Cc2ccccc2-c2ccccc2)s1
- ED50 (Mus musculus [1]): 30 mg/kg

SMILES: CCCCCCOc1ccccc1-c1nnc(CNC)s1
- ED50 (Mus musculus [1]): 44 mg/kg

SMILES: CCCCCCOc1ccccc1-c1nnc(CN)s1
- ED50 (Mus musculus [1]): 34 mg/kg

SMILES: CC(N)c1nnc(-c2ccccc2-c2ccccc2)s1 (centres undefined)
- ED50 (Mus musculus [1]): 21 mg/kg
- ED50 (Mus musculus [2]): 32 mg/kg

SMILES: NC(=O)N1c2ccccc2C=Cc2ccccc21 [CARBAMAZEPINE]
- Peak effect time (Mus musculus [5]): 20 min

SMILES: NCCCc1nnc(-c2ccccc2-c2ccccc2)s1
- ED50 (Mus musculus [1]): > 200 mg/kg
- ED50 (Mus musculus [2]): > 200 mg/kg

SMILES: O=C1NC(=O)C(c2ccccc2)(c2ccccc2)N1 [PHENYTOIN]
- Peak effect time (Mus musculus [4]): 60 min

SMILES: NCc1nnc(-c2ccccc2-c2ccccc2)s1
- ED50 (Mus musculus [6]): 20 mg/kg
- Peak effect time (Mus musculus [5]): 10 min

SMILES: CNCc1nnc(-c2ccccc2-c2ccccc2)s1
- ED50 (Mus musculus [1]): 25 mg/kg
- ED50 (Mus musculus [2]): 20 mg/kg

SMILES: NCc1nnc(Cc2ccccc2)s1
- ED50 (Mus musculus [1]): 110 mg/kg
- ED50 (Mus musculus [2]): 200 mg/kg

SMILES: Cc1ccccc1NCc1nnc(-c2ccccc2-c2ccccc2)s1
- ED50 (Mus musculus [1]): > 200 mg/kg
- ED50 (Mus musculus [2]): > 200 mg/kg

SMILES: CN(C)Cc1nnc(-c2ccccc2-c2ccccc2)s1
- ED50 (Mus musculus [1]): 32 mg/kg
- ED50 (Mus musculus [2]): 35 mg/kg
